These results are taken from ChEMBL document CHEMBL1157370, “Efficacy of a novel rifamycin derivative, ABI-0043, against Staphylococcus aureus in an experimental model of foreign-body infection” (Antimicrob Agents Chemother, 2007).

Molecules are shown by their SMILES. In brackets after ≈: the same amount, converted by molar mass.

In series [1] the test system is Staphylococcus aureus. Put plainly: Ratio of MBC for Staphylococcus aureus ATCC 29213 during stationary-growth phase to logarithmic-growth phase.
The test system of series [2] is Staphylococcus aureus. Put plainly: Antibacterial activity against Staphylococcus aureus ATCC 29213 infected albino guinea pig tissue-cage infection model assessed as infection cure rate at 3 mg/kg, ip administered every 12 hrs for 4 days. The class given is functional. The conditions noted are these: route intraperitoneal. The procedure, abridged:
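Guinea pig subcutaneous Teflon tissue-cage model infected with 2 × 10^4 CFU S. aureus. Drug given ip every 12 h for 4 days from 24 h post-infection. Cages removed on day 9, vortexed in 10 ml TSB, incubated 24 h at 37°C and plated on sheep blood agar. Cure rate = fraction of cages with no growth; ≥12 cages per regimen.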

The subject of series [3] is Staphylococcus aureus. Put plainly: Antibacterial activity against Staphylococcus aureus ATCC 29213 assessed as stationary-growth-phase minimal bactericidal concentration after 24 hrs by macrotube dilution method. The class given is functional. The conditions noted are these: ATCC 29213, 24 h.
The nature of series [4]: Cmin in albino guinea pig cage fluid at 12.5 mg/kg, ip administered as single dose measured after 12 hrs. The class given is ADME, organism-based, Cavia porcellus. Details: dose 12.5 mg/kg, route intraperitoneal. The conditions noted are these: read-out: Cmin. The procedure, abridged: (§1)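 Noninfected guinea pigs with subcutaneous tissue cages received ip dosing, either a single dose or every 12 h for 4 days (multiple-dose values taken on day 4). Cage fluid was aspirated over 12 h, mixed with EDTA, centrifuged and stored at −20°C. Drug levels were measured by agar diffusion bioassay. Cmin was taken 12 h after dosing. Values are means ± SD from 12 aspirates.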

Series [5] relates to Staphylococcus aureus. Description: Antibacterial activity against Staphylococcus aureus ATCC 29213 infected albino guinea pig tissue-cage infection model assessed as infection cure rate at 12.5 mg/kg, ip administered every 12 hrs for 4 days. The class given is functional. As to conditions: route intraperitoneal. The procedure, abridged: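 Guinea pig tissue-cage S. aureus infection (2 × 10^4 CFU per cage), treated ip every 12 h for 4 days, starting 24 h after inoculation. Cages were explanted 5 days after treatment ended, vortexed in 10 ml TSB and incubated at 37°C. After 24 h, 50 μl was plated on sheep blood agar. Cure rate is the fraction of cages with no growth; at least 12 cages per regimen.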

A short description of series [6]: Ratio of peak drug level in albino guinea pig cage fluid at 12.5 mg/kg, ip to MIC for Staphylococcus aureus ATCC 29213. It is filed as functional. The conditions noted are these: route intraperitoneal. An outline of the steps: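 The peak cage-fluid concentration after a single ip dose was divided by the MIC. MIC was determined by macrotube dilution in cation-adjusted Mueller-Hinton broth with an inoculum of 5 × 10^5 CFU/ml, read visually as the lowest concentration with no growth. Tests were run in triplicate and the median reported.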

Series [7] in a line: Cmin in albino guinea pig cage fluid at 3 mg/kg, ip administered as single dose measured after 12 hrs. It is filed as ADME, organism-based, Cavia porcellus. Set-up: dose 3 mg/kg, route intraperitoneal. The conditions noted are these: read-out: Cmin. An outline of the steps:
(§2)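 Noninfected cage-bearing guinea pigs given one ip dose. Cage fluid aspirated over 12 h, mixed with EDTA and centrifuged. Levels measured in triplicate by agar diffusion bioassay with S. pneumoniae ATCC 49619 indicator (detection limit 0.0005 μg/ml). Cmin taken 12 h post-dose; means ± SD from 12 aspirates.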

Series [8] deals with Staphylococcus aureus. Description: Antibacterial activity against Staphylococcus aureus ATCC 29213 assessed as logarithmic-growth-phase minimal bactericidal concentration after 24 hrs by macrotube dilution method. It is filed as functional. The conditions noted are these: ATCC 29213, 24 h. The procedure, abridged:
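MBClog: cation-adjusted Mueller-Hinton broth, macrotube dilution, inoculum 5 × 10^5 CFU/ml taken from overnight culture; lowest concentration cutting initial count by >99.9% (3 log10 CFU/ml) after 24 h incubation. Run in triplicate, median reported.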

The nature of series [9]: Cmax in albino guinea pig cage fluid at 12.5 mg/kg, ip administered every 12 hrs for 4 days. It is filed as ADME, organism-based, Cavia porcellus, Interstitial fluid. Details: dose 12.5 mg/kg, route intraperitoneal. The procedure, abridged: as §1
Series [10] is described as follows: Cmax in albino guinea pig cage fluid at 3 mg/kg, ip administered as single dose. It is filed as ADME, organism-based, Cavia porcellus, Interstitial fluid. Details: dose 3 mg/kg, route intraperitoneal. An outline of the steps: as §2
A short description of series [11]: Cmax in albino guinea pig cage fluid at 12.5 mg/kg, ip administered as single dose. The class given is ADME, organism-based, Cavia porcellus, Interstitial fluid. Set-up: dose 12.5 mg/kg, route intraperitoneal. An outline of the steps:
as §1

Series [12] can be described thus: Ratio of peak drug level in albino guinea pig cage fluid at 12.5 mg/kg, ip to MBC for Staphylococcus aureus ATCC 29213 during stationary-growth phase. As to conditions: route intraperitoneal.
Series [13] deals with Staphylococcus aureus. Put plainly: Antibacterial activity against Staphylococcus aureus ATCC 29213 by macrotube dilution method. It is filed as functional. The procedure, abridged:
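S. aureus from overnight culture, inoculum 5 × 10^5 CFU/ml, in cation-adjusted Mueller-Hinton broth; twofold? no—serial drug dilutions (tips changed each dilution) per CLSI macrotube method. MIC = lowest concentration with no visible growth. Run in triplicate, median reported.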

Series [14] deals with Staphylococcus aureus. Put plainly: Antibacterial activity against Staphylococcus aureus ATCC 29213 infected albino guinea pig tissue-cage infection model assessed as bacterial count at 12 mg/kg, ip administered every 12 hrs for 4 days measured after treatment period. The class given is functional. The conditions noted are these: route intraperitoneal. The procedure, abridged: (§3)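 Male albino guinea pigs (640–800 g) carrying four subcutaneous Teflon tissue cages; cages inoculated with 2 × 10^4 CFU S. aureus. Drug given ip in saline (5 ml total) every 12 h for 4 days, starting 24 h post-infection. Cage-fluid log10 CFU/ml measured on day 1 (baseline), day 4 before last dose (during treatment), and day 9 (5 days after treatment). ≥12 cages (3 animals) per regimen; mean reported.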

Series [15] has as its system Staphylococcus aureus. Description: Antibacterial activity against Staphylococcus aureus ATCC 29213 infected albino guinea pig tissue-cage infection model assessed as bacterial count at 12 mg/kg, ip administered every 12 hrs for 4 days measured during treatment period. As to conditions: route intraperitoneal. It is filed as functional. An outline of the steps: as §3

The test system of series [16] is Staphylococcus aureus. Description: Antibacterial activity against Staphylococcus aureus ATCC 29213 infected albino guinea pig tissue-cage infection model assessed as bacterial count at 12.5 mg/kg, ip administered every 12 hrs after 4 days. The conditions noted are these: route intraperitoneal. The class given is functional. An outline of the steps:
(§4)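 Male albino guinea pigs (640 to 800 g) carried four subcutaneous perforated Teflon cages. After two weeks, sterility was confirmed and each cage was inoculated percutaneously with 2 × 10^4 CFU S. aureus in 200 μl. Treatment began 24 h later: ip every 12 h for 4 days (8 doses). Quantitative cage-fluid cultures were taken on day 1, before the last dose (day 4) and 5 days after treatment (day 9). At least 12 cages (3 animals) per regimen.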

The subject of series [17] is Staphylococcus aureus. Description: Antibacterial activity against Staphylococcus aureus ATCC 29213 infected albino guinea pig tissue-cage infection model assessed as bacterial count at 12.5 mg/kg, ip administered every 12 hrs after 5 days. The conditions noted are these: route intraperitoneal. It is filed as functional. An outline of the steps:
as §4

Series [18] can be described thus: Cmin in albino guinea pig cage fluid at 5 mg/kg, ip administered as single dose measured after 12 hrs. The class given is ADME, organism-based, Cavia porcellus. Details: dose 5 mg/kg, route intraperitoneal. The conditions noted are these: read-out: Cmin. An outline of the steps: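 Single ip dose to noninfected cage-bearing guinea pigs. Cage fluid EDTA-treated and centrifuged, then assayed with E. coli V6311/65 bioassay (detection limit 0.01 μg/ml). Trough measured 12 h after dosing; means ± SD from 12 aspirates.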

Series [19] can be described thus: in vivo. The conditions noted are these: guinea pig, cage fluid, ip, 5 mg/kg.

Take `CO[C@H]1/C=C/O[C@@]2(C)Oc3c(C)c(O)c4c(=O)c(c5oc6cc(N7CCN(C)CC7)cc(O)c6nc-5c4c3C2=O)NC(=O)/C(C)=C\C=C\[C@H](C)[C@H](O)[C@@H](C)[C@@H](O)[C@@H](C)[C@H](O)[C@@H]1C`: the results for the Ratio in [1], in series [6] and in [12] were 31.3, 1130 and 4.52, respectively. The Activity in series [2] is 8%; in series [5] it was 58%. In addition, the MBC in [3] came out at 0.25 µg/mL (≈ 0.292 µM); in series [8], 0.008 µg/mL (≈ 0.00934 µM). Besides, the values for the concentration at 12 h in series [4] and in series [7] were 140 ng/mL and 40 ng/mL, respectively. Further, the figures for the Cmax in series [9], in series [10] and in [11] were 820 ng/mL, 110 ng/mL and 1130 ng/mL, respectively. Besides, the MIC in series [13] was 0.001 µg/mL (≈ 0.00117 µM). In addition, the log10CFU/ml in series [14] is on record as 1.57; in series [15] it was 3.24.
For `CO[C@H]1/C=C/O[C@@]2(C)Oc3c(C)c(O)c4c(O)c(c(/C=N/N5CCN(C)CC5)c(O)c4c3C2=O)NC(=O)/C(C)=C\C=C\[C@H](C)[C@H](O)[C@@H](C)[C@@H](O)[C@@H](C)[C@H](OC(C)=O)[C@@H]1C` [RIFAMPIN], the log10CFU/ml turned out to be 3.68 in series [16] and 1.43 in [17]. For the same compound, the MBC in series [3] came to 3.6 µg/mL (≈ 4.37 µM); in [8], 0.8 µg/mL (≈ 0.972 µM). Further, the concentration at 12 h in series [4] stood at 140 ng/mL. Besides, the Activity in [5] is 46%. The compound also gave a Cmax in series [9] of 610 ng/mL. Moreover, the MIC in series [13] is 0.016 µg/mL (≈ 0.0194 µM).
`C[C@H]1COc2c(N3CCN(C)CC3)c(F)cc3c(=O)c(C(=O)O)cn1c23.C[C@H]1COc2c(N3CCN(C)CC3)c(F)cc3c(=O)c(C(=O)O)cn1c23.O` [LEVOFLOXACIN]: the Ratio in series [1] amounted to 125. Further, the concentration at 12 h in [18] is 10 ng/mL. Besides, the minimum bactericidal concentration (MBC) was found to be 40 µg/mL in series [3] and 0.32 µg/mL in [8]. The compound further yielded a Cmax in [19] of 970 ng/mL. The MIC in series [13] came out at 0.16 µg/mL.
